Data published in ChEMBL document CHEMBL1157250, “Bioactive dibenzylbutyrolactone and dibenzylbutanediol lignans from Peperomia duclouxii” (J Nat Prod, 2006).
pIC50: −log10 of the molar value.

Columns and labels:
[1] = Reversal of multidrug resistance in human 2780AD cells assessed as accumulation of calcein at 0.25 ug/mL after 15 mins by fluorescence technique relative to control; assay type: functional, A2780 ADR
Method in brief: (§1)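 MDR ovarian 2780AD cells (RPMI-1640, 10% FBS), ca. 1 × 10^5 per well, held 24 h at 37 °C in 5% CO2. Compounds in DMSO diluted with PBS(-) were added 15 min before calcein AM (1 µM in PBS(-) as added), incubated 60 min, then washed with cold PBS(-). Calcein fluorescence is given as a percentage of untreated control, mean of triplicates.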

[2] = Reversal of multidrug resistance in human 2780AD cells assessed as accumulation of calcein at 0.25 ug/mL after 15 mins by fluorescence technique relative to verapamil; assay type: functional, A2780 ADR
Method in brief: (§2)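 Same 2780AD set-up: 24 h pre-culture, then a 15 min compound pre-exposure (DMSO/PBS(-) dilution), calcein AM added (1 µM in PBS(-) as added) for 60 min, cold PBS(-) washes, and a calcein fluorescence read. Accumulation is expressed relative to that obtained with verapamil at the same concentration, mean of triplicates.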

[3] = Reversal of multidrug resistance in human 2780AD cells assessed as accumulation of calcein at 2.5 ug/mL after 15 mins by fluorescence technique relative to control; assay type: functional, A2780 ADR; method in brief: as §1
[4] = Reversal of multidrug resistance in human 2780AD cells assessed as accumulation of calcein at 2.5 ug/mL after 15 mins by fluorescence technique relative to verapamil; assay type: functional, A2780 ADR; method in brief: as §2
[5] = Reversal of multidrug resistance in human 2780AD cells assessed as accumulation of calcein at 25 ug/mL after 15 mins by fluorescence technique relative to control; assay type: functional, A2780 ADR; method in brief: as §1
WI-38 VA13 = experiment: Growth inhibition of human VA13 cells after 48 hrs by WST8 assay; assay type: functional, cell-based; details: WI-38 VA13, 48 h
Method in brief: (§3)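 Cells seeded at ca. 5000 per well, held 24 h at 37 °C in 5% CO2, then exposed 48 h to samples dissolved in DMSO. Media with 10% FBS: WI-38 in Eagle's MEM, VA-13 in RITC 80-7, HepG2 in D-MEM. WST-8 formazan read at 450 nm. Viability is background-corrected versus control, IC50 is taken from viability–concentration plots, and values are means of three independent experiments.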

HepG2 = experiment: Growth inhibition of human HepG2 cells after 48 hrs by WST8 assay; assay type: functional, cell-based; details: HepG2, 48 h; method in brief: as §3
[6] = Growth inhibition of human WI38 cells after 48 hrs by WST8 assay; assay type: cell-based; details: WI-38, 48 h; method in brief: as §3
[7] = Reversal of multidrug resistance in human 2780AD cells assessed as accumulation of calcein at 25 ug/mL after 15 mins by fluorescence technique relative to verapamil; assay type: functional, A2780 ADR; method in brief: as §2

SMILES	pIC50 (HepG2)	Activity [1]	Activity [2]	Activity [3]	Activity [4]	Activity [5]	pIC50 (WI-38 VA13)	pIC50 [6]	Activity [7]
COc1cc(C[C@@H]2COC(=O)[C@H]2Cc2cc(OC)c3c(c2)OCO3)cc2c1OCO2	3.68	93%	104%	91%	86%	116%	3.89	< 3.62	81%
COc1cc([C@@H](O)[C@H]2C(=O)OC[C@@H]2Cc2cc(OC)c3c(c2)OCO3)cc(OC)c1O	< 3.64	91%	88%	93%	96%	104%	3.64	< 3.64	78%
COc1cc(C[C@@H]2COC(=O)[C@H]2Cc2ccc3c(c2)OCO3)cc2c1OCO2	< 3.59	91%	102%	74%	70%	96%	< 3.59	< 3.59	67%
COc1cc(C[C@@H]2C(=O)OC[C@H]2Cc2ccc3c(c2)OCO3)cc(OC)c1O	< 3.59	93%	90%	94%	97%	127%	3.74	< 3.59	96%
COc1cc(C[C@H](COC(C)=O)[C@@H](COC(C)=O)Cc2cc(OC)c3c(c2)OCO3)cc2c1OCO2	< 3.70						< 3.70	< 3.70	
COc1cccc2c1C(=O)c1c(O)c3c(c(O)c1C2=O)C[C@@](O)(C(=O)CO)C[C@@H]3O[C@H]1C[C@H](N)[C@H](O)[C@H](C)O1 [DOXORUBICIN]	6.16						6.66	6.42	
COc1ccc(CCN(C)CCCC(C#N)(c2ccc(OC)c(OC)c2)C(C)C)cc1OC (centres undefined) [VERAPAMIL]		104%		106%		144%			

The remaining compounds from weak to strong by pIC50 (HepG2), led by results:

pIC50 (HepG2)	SMILES	Activity [1]	Activity [2]	Activity [3]	Activity [4]	Activity [5]	pIC50 (WI-38 VA13)	pIC50 [6]	Activity [7]
3.69	COc1cc(C[C@@H]2C(=O)OC[C@H]2Cc2cc(OC)c3c(c2)OCO3)cc(OC)c1O	86%	83%	91%	94%	129%	3.88	3.71	97%
3.70	COc1cc(C[C@@H]2C(=O)OC[C@H]2Cc2cc(OC)c3c(c2)OCO3)ccc1O	77%	74%	86%	89%	85%	3.68	< 3.59	64%
3.70	COc1cc(/C=C2/C(=O)OC[C@H]2Cc2cc(OC)c3c(c2)OCO3)cc(OC)c1O	90%	87%	90%	93%	114%	3.81	3.62	86%
3.73	COc1cc(C(=O)[C@@H]2C(=O)OC[C@H]2Cc2cc(OC)c3c(c2)OCO3)cc(OC)c1O						3.90	3.76	
3.79	COc1cc(C[C@@H]2C(=O)OC[C@H]2Cc2cc(OC)c3c(c2)OCO3)cc(O)c1O	98%	110%	91%	86%	120%	3.74	3.85	84%
3.82	COc1cc(C[C@@H](CO)[C@H](CO)Cc2cc(OC)c3c(c2)OCO3)cc2c1OCO2	97%	93%	103%	107%	121%	3.66	3.73	91%
4.37	COc1cc(C[C@@H]2C(=O)OC[C@H]2Cc2cc(OC)c3c(c2)OCO3)cc(OC)c1OC	96%	92%	99%	102%	155%	3.93	< 3.63	116%
4.58	COc1cc(C[C@@H]2C(=O)OC[C@H]2Cc2ccc3c(c2)OCO3)cc2c1OCO2	80%	90%	109%	103%	124%	4.63	< 3.59	86%
5.16	CC(=O)O[C@H]1C(=O)[C@@]2(C)[C@H]([C@H](OC(=O)c3ccccc3)[C@]3(O)C[C@H](OC(=O)[C@H](O)[C@@H](NC(=O)c4ccccc4)c4ccccc4)C(C)=C1C3(C)C)[C@]1(OC(C)=O)CO[C@@H]1C[C@@H]2O [PACLITAXEL]						8.37	7.47	
